Data as given in ChEMBL document CHEMBL3045217, “Factors affecting the synergy of thiabendazole, sodium bicarbonate, and heat to control postharvest green mold of citrus fruit” (J Agric Food Chem, 2008).

Tests used:
[1] = tested on: Fruit; test: Drug residues in Citrus sinensis cvs. Valencia late (Valencia oranges) at 200 mg/L treated for 1 min at 50 degC postharvest measured after 20 days of storage at 17 degC by GC analysis; format: ADME
How it was run: (§1)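 'Valencia' oranges were dipped 1 min in TBZ at 600 mg/L (20 °C, ±0.5, 1 or 2% wt/vol SBC), 400 mg/L (40 °C, ±SBC) or 200 mg/L (50 °C, alone), then air-dried. They were sampled at 0, 10 and 20 days at 17 °C. Peel of five fruit was frozen, and 5 g of homogenate was extracted with ethyl acetate/hexane (1/1) plus NaCl. The extract was dried under N2, taken up in acetone and analysed by GC. Results are mg/kg on a whole-fruit basis.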

[2] = tested on: Penicillium digitatum; test: (§2) Fungicidal activity against TBZ-sensitive Penicillium digitatum infected Nova mandarins assessed as postharvest green mold incidence at 600 mg/L treated for 1 min at 20 degC at 20 hr after fungal conidial inoculation measured after 5 days of storage at 20 degC in presence of 1% SBC (water Rvb = 96.7%); format: functional
How it was run: (§3)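 Fruit were surface-disinfected in 1 g/L hypochlorite for 30 s, rinsed, dried, then wounded twice equatorially (2 mm × 2 mm rod). Inoculation was a 1 min dip in P. digitatum conidia, 1 × 10^5 conidia/mL final. Fruit were held 20 h at 20 °C and 90% RH, dipped 1 min (SBC wt/vol), and air-dried. Storage was 20 °C, 90% RH. Decay incidence (% fruit with lesions) was scored at 5 d for mandarins and 7 d for oranges. Three replicates of 40 fruit were used; arcsin-transformed data were compared by LSD, p ≤ 0.05.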

[3] = tested on: Penicillium digitatum; test: as §2, with “Valencia oranges” for “Nova mandarins”, “7” for “5”, “30.8%)” for “96.7%)”; format: functional; how it was run: as §3
[4] = tested on: Penicillium digitatum; test: Fungicidal activity against TBZ-sensitive Penicillium digitatum infected Nova mandarins assessed as postharvest green mold incidence at 200 mg/L treated for 1 min at 50 degC at 20 hr after fungal conidial inoculation measured after 5 days of storage at 20 degC (water Rvb = 98.3%); format: functional; how it was run: as §3
[5] = tested on: Fruit; test: Total drug residues in Citrus sinensis cvs. Salustiana (Salustiana oranges) fruit at 600 mg/L treated for 1 min at 20 degC postharvest measured after overnight incubation at 17 degC in presence of 2% SBC by GC analysis; format: ADME
How it was run: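 'Salustiana' oranges were water-washed, dried, dipped, then dried overnight at 17 °C in the dark. Unextracted fruit were used for total residues. Peel from five oranges was frozen at -18 °C. 5 g homogenized peel was extracted with 10 mL ethyl acetate/hexane (1/1) plus 2 g NaCl, shaken 30 min, then 1 mL of organic layer was dried under N2, redissolved in acetone, and run by GC without cleanup. Results are on a whole-fruit basis.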

[6] = tested on: Fruit; test: Drug residues in Citrus sinensis cvs. Valencia late (Valencia oranges) at 400 mg/L treated for 1 min at 40 degC postharvest measured after 20 days of storage at 17 degC in presence of 1% SBC by GC analysis; format: ADME; how it was run: as §1
[7] = tested on: Penicillium digitatum; test: Fungicidal activity against Penicillium digitatum infected Valenica oranges assessed as fruit weight loss at 400 mg/L treated for 1 min at 40 degC postharvest at 20 hr after fungal conidial inoculation measured after 14 days of storage at 17 degC in presence of 1% SBC (water Rvb = 8.68%); format: functional
[8] = tested on: Penicillium digitatum; test: Fungicidal activity against Penicillium digitatum infected Valenica oranges assessed as fruit weight loss at 600 mg/L treated for 1 min at 20 degC postharvest at 20 hr after fungal conidial inoculation measured after 14 days of storage at 17 degC in presence of 2% SBC (water Rvb = 8.02%); format: functional
[9] = tested on: Fruit; test: Drug residues in Citrus sinensis cvs. Valencia late (Valencia oranges) at 400 mg/L treated for 1 min at 40 degC postharvest measured after 10 days of storage at 17 degC in presence of 1% SBC by GC analysis; format: ADME; how it was run: as §1
[10] = tested on: Cuticular wax; test: Drug residues in Citrus sinensis cvs. Salustiana (Salustiana oranges) cuticular wax at 600 mg/L treated for 1 min at 20 degC postharvest measured after overnight incubation at 17 degC by GC analysis; format: ADME
How it was run: (§4)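 'Salustiana' oranges were washed with water and air-dried. They were dipped 1 or 3 min in TBZ 600 mg/L at 20 or 50 °C, or 1 min in TBZ 600 mg/L plus 2% SBC at 20 °C, then dried overnight at 17 °C in the dark. Surface residue was taken by water extraction and wax residue by chloroform extraction. Inner residue was measured in fruit after both extractions. Extracts were dried under N2, taken up in acetone and analysed by GC. Values are mg/kg on a whole-fruit basis.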

[11] = tested on: Inner fruit; test: Drug residues in Citrus sinensis cvs. Salustiana (Salustiana oranges) inner fruit at 600 mg/L treated for 1 min at 20 degC postharvest measured after overnight incubation at 17 degC by GC analysis; format: ADME; how it was run: as §4
[12] = tested on: Fruit; test: Drug residues in Citrus sinensis cvs. Valencia late (Valencia oranges) at 600 mg/L treated for 1 min at 20 degC postharvest measured after 10 days of storage at 17 degC in presence of 0.5% SBC by GC analysis; format: ADME; how it was run: as §1
[13] = tested on: Penicillium digitatum; test: Fungicidal activity against Penicillium digitatum infected Valenica oranges assessed as fruit weight loss at 400 mg/L treated for 1 min at 40 degC postharvest at 20 hr after fungal conidial inoculation measured after 21 days of storage at 17 degC in presence of 2% SBC (water Rvb = 13.47%); format: functional
[14] = tested on: Penicillium digitatum; test: as §2, with “incidence at 400 mg/L treated” for “incidence at 600 mg/L treated”, “min at 40 degC at” for “min at 20 degC at”, “Rvb = 93.3%)” for “Rvb = 96.7%)”; format: functional; how it was run: as §3
[15] = tested on: Fruit; test: Drug residues in Citrus sinensis cvs. Valencia late (Valencia oranges) at 600 mg/L treated for 1 min at 20 degC postharvest measured after 20 days of storage at 17 degC in presence of 0.5% SBC by GC analysis; format: ADME; how it was run: as §1
[16] = tested on: Fruit surface; test: Drug residues on Citrus sinensis cvs. Salustiana (Salustiana oranges) fruit surface at 600 mg/L treated for 1 min at 20 degC postharvest measured after overnight incubation at 17 degC by GC analysis; format: ADME; how it was run: as §4
[17] = tested on: Penicillium digitatum; test: Fungicidal activity against TBZ-resistant Penicillium digitatum infected Nova mandarins assessed as postharvest green mold incidence at 400 mg/L treated for 1 min at 40 degC at 20 hr after fungal conidial inoculation measured after 5 days of storage at 20 degC (water Rvb = 96.7%); format: functional
[18] = tested on: Penicillium digitatum; test: Fungicidal activity against Penicillium digitatum infected Valenica oranges assessed as fruit weight loss at 200 mg/L treated for 1 min at 50 degC postharvest at 20 hr after fungal conidial inoculation measured after 14 days of storage at 17 degC (water Rvb = 6.18%); format: functional
[19] = tested on: Cuticular wax; test: Drug residues in Citrus sinensis cvs. Salustiana (Salustiana oranges) cuticular wax at 600 mg/L treated for 3 min at 50 degC postharvest measured after overnight incubation at 17 degC by GC analysis; format: ADME; conditions: 0.05 h; how it was run: as §4
[20] = tested on: Penicillium digitatum; test: Fungicidal activity against Penicillium digitatum infected Valenica oranges assessed as fruit weight loss at 400 mg/L treated for 1 min at 40 degC postharvest at 20 hr after fungal conidial inoculation measured after 21 days of storage at 17 degC in presence of 0.5% SBC (water Rvb = 11.43%); format: functional

## c1ccc2[nH]c(-c3cscn3)nc2c1 [THIABENDAZOLE]
[1]
  Drug uptake: 0.38 mg/kg
[2]
  Activity: 3.3%
[3]
  Activity: 9.2%
[4]
  Activity: 3.3%
[5]
  Drug uptake: 0.91 mg/kg
[6]
  Drug uptake: 0.71 mg/kg
[7]
  Activity: 8.11%
[8]
  Activity: 9.38%
[9]
  Drug uptake: 0.7 mg/kg
[10]
  Drug uptake: 0.17 mg/kg
[11]
  Drug uptake: 0.13 mg/kg
[12]
  Drug uptake: 1.4 mg/kg
[13]
  Activity: 13.98%
[14]
  Activity: 5%
[15]
  Drug uptake: 1.31 mg/kg
[16]
  Drug uptake: 0.68 mg/kg
[17]
  Activity: 88.3%
[18]
  Activity: 5.8%
[19]
  Drug uptake: 0.48 mg/kg
[20]
  Activity: 12.23%
